Source: ChEMBL document CHEMBL2417469, “Synthesis of novel analogs of 2-pyrazoline obtained from [(7-chloroquinolin-4-yl)amino]chalcones and hydrazine as potential antitumor and antimalarial agents” (Eur J Med Chem, 2013)

Legend:
SNB-75 = assay: Cytotoxicity against human SNB75 cells after 48 hrs by SRB assay; format: functional; settings: SNB-75, 48 h
Outline: (§1)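 NCI 60-cell screen. Cells grew 24 h (37 °C, 5% CO2) before compound was added. Compounds were in DMSO and diluted in medium with gentamicin, then tested at five levels (100, 10, 1.0, 0.1, 0.01 µM) with 48 h continuous exposure. Adherent cells were fixed with TCA (10% final) and stained with 0.4% SRB, absorbance read at 515 nm. A time-zero plate was included. LC50 is the concentration giving 50% loss of protein relative to time zero.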

IGROV-1 = assay: Cytotoxicity against human IGROV1 cells after 48 hrs by SRB assay; format: functional; settings: IGROV-1, 48 h
Outline: (§2)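 NCI 60-cell-line screen. Cells preincubated 24 h at 37 °C, 5% CO2; time-zero plates TCA-fixed. Compounds dissolved in DMSO and tested at five concentrations (100, 10, 1.0, 0.1, 0.01 µM) for 48 h continuous exposure. Adherent cells fixed with cold TCA (10% final), then SRB stained; absorbance at 515 nm. GI50, TGI and LC50 calculated from growth relative to time-zero and untreated controls.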

OVCAR-5 = assay: Cytotoxicity against human OVCAR5 cells after 48 hrs by SRB assay; format: functional; settings: OVCAR-5, 48 h; outline: as §2
UACC-257 = assay: Cytotoxicity against human UACC257 cells after 48 hrs by SRB assay; format: functional; settings: UACC-257, 48 h; outline: as §1
SF-295 = assay: Cytotoxicity against human SF295 cells after 48 hrs by SRB assay; format: functional; settings: SF-295, 48 h; outline: as §2
NCI-H226 = assay: Cytotoxicity against human NCI-H226 cells after 48 hrs by SRB assay; format: functional; settings: NCI-H226, 48 h; outline: as §2
U-251 = assay: Cytotoxicity against human U251 cells after 48 hrs by SRB assay; format: functional; settings: U-251, 48 h; for CC50: read-out: LC50 (the source's name); outline: as §1
A498 = assay: Cytotoxicity against human A498 cells after 48 hrs by SRB assay; format: functional; settings: A498, 48 h; for CC50: read-out: LC50 (the source's name); outline: as §2
Plasmodium falciparum = assay: Antimalarial activity against Plasmodium falciparum NF54 infected in human serum at 20 ug/ml after 48 hrs by fluorometric method; format: functional
Outline: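 Asynchronous P. falciparum NF54 at 1.5–2% parasitemia, 5% hematocrit in RPMI with 10% human serum, exposed 48 h at 37 °C under 90% N2/5% CO2/5% O2 at the stated concentration; parasite DNA stained with ethidium bromide after proteinase K lysis; viability % = (Flu treated − medium)/(Flu untreated − medium) ×100; triplicate.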

UO-31 = assay: Cytotoxicity against human UO31 cells after 48 hrs by SRB assay; format: functional; settings: UO-31, 48 h; outline: as §1
SF-268 = assay: Cytotoxicity against human SF268 cells after 48 hrs by SRB assay; format: functional; settings: SF-268, 48 h; outline: as §2
RXF 393 = assay: Cytotoxicity against human RXF393 cells after 48 hrs by SRB assay; format: functional; settings: RXF 393, 48 h; outline: as §2
[1] = Cytotoxicity against human EKVX cells after 48 hrs by SRB assay; format: functional; outline: as §2
DU-145 = assay: Cytotoxicity against human DU145 cells after 48 hrs by SRB assay; format: functional; settings: DU-145, 48 h; outline: as §2
NCI-H322M = assay: Cytotoxicity against human NCI-H322M cells after 48 hrs by SRB assay; format: functional; outline: as §2
MDA-MB-231 = assay: Cytotoxicity against human MDA-MB-231 cells after 48 hrs by SRB assay; format: functional; settings: MDA-MB-231, 48 h; outline: as §2
OVCAR-4 = assay: Cytotoxicity against human OVCAR4 cells after 48 hrs by SRB assay; format: functional; settings: OVCAR-4, 48 h; outline: as §2
HCC 2998 = assay: Cytotoxicity against human HCC2998 cells after 48 hrs by SRB assay; format: functional; settings: HCC 2998, 48 h; outline: as §2
SW-620 = assay: Cytotoxicity against human SW620 cells after 48 hrs by SRB assay; format: functional; settings: SW-620, 48 h; outline: as §1
SF-539 = assay: Cytotoxicity against human SF539 cells after 48 hrs by SRB assay; format: functional; settings: SF-539, 48 h; for CC50: read-out: LC50 (the source's name); outline: as §2
MOLT-4 = assay: Cytotoxicity against human MOLT4 cells after 48 hrs by SRB assay; format: functional; settings: MOLT-4, 48 h; outline: as §2
SNB-19 = assay: Cytotoxicity against human SNB19 cells after 48 hrs by SRB assay; format: functional; settings: SNB-19, 48 h; outline: as §1
TK-10 = assay: Cytotoxicity against human TK10 cells after 48 hrs by SRB assay; format: functional; settings: TK-10, 48 h; outline: as §1
[2] = Toxicity in RBC (unknown origin) assessed as hemolysis after 48 hrs at 20 to 80 ug/ml by spectrophotometry; format: cell-based, Erythrocyte; settings: red blood cells (RBC); read-out: Activity
Outline: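 Red blood cells at 5% hematocrit in RPMI 1640 exposed to 20, 40 and 80 µg/mL for 48 h at 37 °C; free hemoglobin read spectrophotometrically at 542 nm.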

K562 = assay: Cytotoxicity against human K562 cells after 48 hrs by SRB assay; format: functional; settings: K562, 48 h; outline: as §2

Compound: O=CN1N=C(c2ccc(Nc3ccnc4cc(Cl)ccc34)cc2)CC1c1ccc(Cl)cc1 (centres undefined)
- GI50 (SNB-75): 420 nM
- LC50 (50% net cell kill) (SNB-75): > 100 µM
- GI50 (IGROV-1): 5.01 µM
- LC50 (concentration killing 50% of cells relative to time zero) (IGROV-1): > 100 µM
- GI50 (OVCAR-5): 6.46 µM
- LC50 (OVCAR-5): > 100 µM
- GI50 (UACC-257): > 100 µM
- LC50 (UACC-257): > 100 µM
- GI50 (SF-295): 270 nM
- LC50 (SF-295): > 100 µM
- GI50 (NCI-H226): 4.66 µM
- LC50 (50% lethal concentration) (NCI-H226): > 100 µM
- GI50 (U-251): 510 nM
- CC50 (U-251): > 100 µM
- GI50 (A498): > 100000 nM
- CC50 (A498): > 100 µM
- inhibition at 20 µg/mL (Plasmodium falciparum): 1.1%
- GI50 (UO-31): 1300 nM
- LC50 (UO-31): > 100 µM
- GI50 (SF-268): 850 nM
- LC50 (SF-268): > 100 µM
- GI50 (RXF 393): 1880 nM
- LC50 (concentration killing 50% of cells) (RXF 393): > 100 µM
- LC50 [1]: > 100 µM
- GI50 (DU-145): 1940 nM
- LC50 (concentration killing 50% of cells) (DU-145): > 100 µM
- GI50 (NCI-H322M): > 100000 nM
- LC50 (50% lethal concentration) (NCI-H322M): > 100 µM
- GI50 (MDA-MB-231): 1430 nM
- LC50 (concentration killing 50% of cells present at time zero) (MDA-MB-231): > 100 µM
- GI50 (OVCAR-4): 6.48 µM
- LC50 (OVCAR-4): > 100 µM
- GI50 (HCC 2998): 1610 nM
- LC50 (HCC 2998): > 100 µM
- GI50 (SW-620): 480 nM
- LC50 (SW-620): > 100 µM
- GI50 (SF-539): 580 nM
- CC50 (SF-539): > 100 µM
- GI50 (MOLT-4): 530 nM
- LC50 (MOLT-4): > 100 µM
- GI50 (SNB-19): 1920 nM
- LC50 (SNB-19): > 100 µM
- GI50 (TK-10): 9.57 µM
- LC50 (concentration giving 50% cell loss vs time zero) (TK-10): > 100 µM

Compound: O=CN1N=C(c2ccc(Nc3ccnc4cc(Cl)ccc34)cc2)CC1c1ccccc1 (centres undefined)
- GI50 (SNB-75): 5030 nM
- LC50 (50% net cell kill) (SNB-75): > 100 µM
- GI50 (IGROV-1): 9.36 µM
- LC50 (concentration killing 50% of cells relative to time zero) (IGROV-1): > 100 µM
- GI50 (OVCAR-5): 19.8 µM
- LC50 (OVCAR-5): > 100 µM
- GI50 (UACC-257): 10.1 µM
- LC50 (UACC-257): > 100 µM
- GI50 (SF-295): 2410 nM
- LC50 (SF-295): > 100 µM
- hemolysis at 48 h [2]: 3.8%
- GI50 (NCI-H226): 5.22 µM
- LC50 (50% lethal concentration) (NCI-H226): > 100 µM
- GI50 (U-251): 3120 nM
- CC50 (U-251): > 100 µM
- GI50 (A498): 1300 nM
- CC50 (A498): > 100 µM
- inhibition at 20 µg/mL (Plasmodium falciparum): 20.2%
- GI50 (UO-31): 3810 nM
- LC50 (UO-31): > 100 µM
- GI50 (SF-268): 3960 nM
- LC50 (SF-268): > 100 µM
- GI50 (RXF 393): 2200 nM
- LC50 (concentration killing 50% of cells) (RXF 393): > 100 µM
- GI50 [1]: 4940 nM
- LC50 [1]: > 100 µM
- GI50 (DU-145): 3800 nM
- LC50 (concentration killing 50% of cells) (DU-145): > 100 µM
- GI50 (MDA-MB-231): 2430 nM
- LC50 (concentration killing 50% of cells present at time zero) (MDA-MB-231): > 100 µM
- GI50 (OVCAR-4): 3.88 µM
- LC50 (OVCAR-4): > 100 µM
- GI50 (HCC 2998): 3500 nM
- LC50 (HCC 2998): > 100 µM
- GI50 (SW-620): 2730 nM
- LC50 (SW-620): 68.7 µM
- GI50 (SF-539): 4570 nM
- CC50 (SF-539): 99.2 µM
- GI50 (MOLT-4): 2280 nM
- LC50 (MOLT-4): > 100 µM
- GI50 (SNB-19): 5130 nM
- LC50 (SNB-19): > 100 µM
- GI50 (TK-10): 9.51 µM
- LC50 (concentration giving 50% cell loss vs time zero) (TK-10): > 100 µM

Compound: COc1cccc2c1C(=O)c1c(O)c3c(c(O)c1C2=O)C[C@@](O)(C(=O)CO)C[C@@H]3O[C@H]1C[C@H](N)[C@H](O)[C@H](C)O1 [DOXORUBICIN]
- GI50 (SNB-75): 70 nM
- GI50 (IGROV-1): 0.17 µM
- GI50 (OVCAR-5): 0.41 µM
- GI50 (UACC-257): 0.14 µM
- GI50 (SF-295): 100 nM
- GI50 (NCI-H226): 0.05 µM
- GI50 (U-251): 40 nM
- CC50 (U-251): 30.6 µM
- GI50 (A498): 100 nM
- CC50 (A498): 1.9 µM
- GI50 (UO-31): 490 nM
- GI50 (SF-268): 100 nM
- GI50 (RXF 393): 100 nM
- GI50 [1]: 410 nM
- GI50 (DU-145): 110 nM
- GI50 (NCI-H322M): 540 nM
- GI50 (MDA-MB-231): 510 nM
- GI50 (OVCAR-4): 0.37 µM
- GI50 (HCC 2998): 260 nM
- GI50 (SW-620): 90 nM
- GI50 (K562): 190 nM
- GI50 (SF-539): 120 nM
- CC50 (SF-539): 27.2 µM
- GI50 (MOLT-4): 30 nM
- GI50 (SNB-19): 40 nM
- GI50 (TK-10): 0.18 µM
